# According to ChEMBL document CHEMBL3352255, “Tailor-made fluorescent trilobolide to study its biological relevance” (J Med Chem, 2014):
# Activity calls are given as the source filed them. The rule behind the calls is not given here.
# Experiments:
# [1] = Cellular uptake in mitochondria of human PC3 cells at 1 uM after 10 to 40 mins by fluorescence microscopy; format: ADME; conditions: pc-3, 1 µM
# Method in brief: (§1)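 Live cells were treated with 1 μM Bodipy conjugates for at least 40 min and then co-stained with MitoTracker Red FM (100 nM, 10 min). Imaging by fluorescence microscopy assessed colocalisation with the green signal and the state of the mitochondrial network.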
# [2] = system: PC-3; assay: Induction of mitochondria fragmentation in human PC3 cells at 1 uM after 10 to 40 mins by fluorescence microscopy; format: functional, cell-based; method in brief: as §1
# [3] = system: LNCaP; assay: Cytotoxicity against human LNCAP cells after 24 hrs by WST-1 assay; format: functional, cell-based
# Method in brief: (§2)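 Dark cytotoxicity (no light exposure) by WST-1 tetrazolium-to-formazan conversion reflecting metabolic activity; compounds tested at concentrations up to 50 μM for 24, 48 or 72 h; IC50 taken as concentration giving 50% inhibition of cell viability.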
# [4] = system: LNCaP; assay: Cytotoxicity against human LNCAP cells after 72 hrs by WST-1 assay; format: functional, cell-based; method in brief: as §2
# [5] = Cytotoxicity against human PC3 cells after 24 hrs by WST-1 assay; format: functional, cell-based; conditions: PC-3, 24 h; method in brief: as §2
# [6] = Cytotoxicity against human PC3 cells after 72 hrs by WST-1 assay; format: functional, cell-based; conditions: PC-3, 72 h; method in brief: as §2
# [7] = system: C2C12; assay: Cytotoxicity against mouse C2C12 cells after 24 hrs by WST-1 assay; format: functional, cell-based; conditions: C2C12, 24 h; method in brief: as §2
# [8] = system: C2C12; assay: Cytotoxicity against mouse C2C12 cells after 48 hrs by WST-1 assay; format: functional, cell-based; conditions: C2C12, 48 h; method in brief: as §2
# [9] = system: U2OS; assay: Cytotoxicity against human U2OS cells after 24 hrs by WST-1 assay; format: functional, cell-based; method in brief: as §2
# [10] = system: U2OS; assay: Cytotoxicity against human U2OS cells after 48 hrs by WST-1 assay; format: functional, cell-based; method in brief: as §2
# [11] = system: U2OS; assay: Cytotoxicity against human U2OS cells after 72 hrs by WST-1 assay; format: functional, cell-based; method in brief: as §2
# [12] = system: MCF7; assay: Cytotoxicity against human MCF7 cells after 24 hrs by WST-1 assay; format: functional, cell-based; conditions: MCF7, 24 h; method in brief: as §2
# [13] = system: MCF7; assay: Cytotoxicity against human MCF7 cells after 48 hrs by WST-1 assay; format: functional, cell-based; conditions: MCF7, 48 h; method in brief: as §2
# [14] = Cytotoxicity against human MIAPaCa2 cells after 72 hrs by WST-1 assay; format: functional, cell-based; conditions: MIA PaCa-2, 72 h; method in brief: as §2
# [15] = system: HT-29; assay: Cytotoxicity against human HT-29 cells after 24 hrs by WST-1 assay; format: functional, cell-based; conditions: HT-29, 24 h; method in brief: as §2
# [16] = system: HT-29; assay: Cytotoxicity against human HT-29 cells after 48 hrs by WST-1 assay; format: functional, cell-based; conditions: HT-29, 48 h; method in brief: as §2
# [17] = system: HT-29; assay: Cytotoxicity against human HT-29 cells after 72 hrs by WST-1 assay; format: functional, cell-based; conditions: HT-29, 72 h; method in brief: as §2
# [18] = Cytotoxicity against rat peritoneal cells assessed as reduction in cell viability at 40 uM after 24 hrs by WST-1 assay; format: cell-based
# [19] = organism: Rattus norvegicus; assay: Induction of LPS-induced NO production in rat peritoneal cells at 40 uM after 24 hrs using DAR-2 probe by fluorescence assay; format: functional, cell-based
# Method in brief: (§3)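 Rat peritoneal cells were treated with conjugates at 0.01–100.0 μM for 24 h. NO production was compared with untreated cells. LPS (100 pg·mL−1) and trilobolide (0.1 μM) were included as references. Data are mean ± SEM of three independent experiments, n = 6.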
# [20] = system: PC-3; assay: Induction of LPS-induced NO production in human PC3 cells at 40 uM after 24 hrs using DAR-2 probe by fluorescence assay; format: functional, cell-based
# Method in brief: (§4)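 NO in living cells (PC-3, LNCaP, MCF-7, U-2 OS) was imaged by fluorescence microscopy with the NO-specific red-emitting probe DAR-2 after compound stimulation.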
# [21] = system: LNCaP; assay: Induction of LPS-induced NO production in human LNCAP cells at 40 uM after 24 hrs using DAR-2 probe by fluorescence assay; format: functional, cell-based; method in brief: as §4
# [22] = system: MCF7; assay: Induction of LPS-induced NO production in human MCF7 cells at 40 uM after 24 hrs using DAR-2 probe by fluorescence assay; format: functional, cell-based; method in brief: as §4
# [23] = system: U2OS; assay: Induction of LPS-induced NO production in human U2OS cells at 40 uM after 24 hrs using DAR-2 probe by fluorescence assay; format: functional, cell-based; method in brief: as §4
# [24] = organism: Rattus norvegicus; assay: Induction of LPS-induced NO production in rat peritoneal cells after 24 hrs using DAR-2 probe by fluorescence assay; format: functional, cell-based
# [25] = organism: Rattus norvegicus; assay: Induction of LPS-induced NO production in rat peritoneal cells at 1 to 10 uM after 24 hrs using DAR-2 probe by fluorescence assay; format: functional, cell-based; method in brief: as §3
# [26] = system: U2OS; assay: Cellular uptake in human U2OS cells at 1 uM after 20 mins by fluorescence microscopy; format: ADME, cell-based
# Method in brief: (§5)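 Uptake into living cells was followed by fluorescence microscopy at 10, 20 and 40 min and at 1, 3, 5 and 24 h. Green-emitting Bodipy conjugates were given at 1 μM. A Bodipy dye-only stain served as control for dye-driven localisation.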
# [27] = system: LNCaP; assay: Cellular uptake in human LNCAP cells at 1 uM after 20 mins by fluorescence microscopy; format: ADME, cell-based; method in brief: as §5
# [28] = system: MCF7; assay: Cellular uptake in human MCF7 cells at 1 uM after 20 mins by fluorescence microscopy; format: ADME, cell-based; conditions: mcf7, 20 min; method in brief: as §5
# [29] = system: HeLa; assay: Cellular uptake in human HeLa cells at 1 uM after 20 mins by fluorescence microscopy; format: ADME, cell-based; method in brief: as §5
# [30] = system: A549; assay: Cellular uptake in human A549 cells at 1 uM after 20 mins by fluorescence microscopy; format: ADME, cell-based; conditions: a549, 20 min; method in brief: as §5
# [31] = system: U2OS; assay: Cellular uptake in human U2OS cells at 1 uM after 40 mins to 24 hrs by fluorescence microscopy; format: ADME, cell-based; method in brief: as §5
# [32] = Cellular uptake in human PC3 cells at 1 uM after 40 mins to 24 hrs by fluorescence microscopy; format: ADME, cell-based; conditions: pc-3, 1 µM; method in brief: as §5
# [33] = system: LNCaP; assay: Cellular uptake in human LNCAP cells at 1 uM after 40 mins to 24 hrs by fluorescence microscopy; format: ADME, cell-based; method in brief: as §5
# [34] = Cellular uptake in human MIAPaCa2 cells at 1 uM after 40 mins to 24 hrs by fluorescence microscopy; format: ADME, cell-based; conditions: mia paca-2, 1 µM; method in brief: as §5
# [35] = system: U2OS; assay: Cellular uptake in human U2OS cells at 1 uM after 45 to 60 mins by fluorescence microscopy; format: ADME, cell-based; method in brief: as §5
# [36] = Cellular uptake in Endoplasmic reticulum of human U2OS cells at 1 uM after 1 hr by fluorescence microscopy; format: ADME, cell-based
# Method in brief: (§6)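 Live-cell fluorescence microscopy of cells exposed to Bodipy-labelled conjugates at 1 μM for 1 h. ER was co-stained with ER-Tracker Blue-White DPX (100 nM, 20 min) to check colocalisation. A Bodipy dye-only stain served as control.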
# [37] = Cellular uptake in Endoplasmic reticulum of human PC3 cells at 1 uM after 1 hr by fluorescence microscopy; format: ADME, cell-based; conditions: pc-3, 1 h; method in brief: as §6
# [38] = Cellular uptake in Endoplasmic reticulum of human LNCAP cells at 1 uM after 1 hr by fluorescence microscopy; format: ADME, cell-based; method in brief: as §6
# [39] = Cellular uptake in Endoplasmic reticulum of human HeLa cells at 1 uM after 1 hr by fluorescence microscopy; format: ADME, cell-based; method in brief: as §6
# [40] = system: U2OS; assay: Induction of ER stress in Endoplasmic reticulum of human U2OS cells assessed as small vesicle formation from ER network at 1 uM after 3 to 5 hrs by fluorescence microscopy; format: functional, cell-based
# Method in brief: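 U-2 OS live cells were incubated with conjugates at 1 μM for 1, 3 and 5 h. Fluorescence microscopy was used to score small vesicles or pouches budding from the ER network.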
# [41] = Cellular uptake in mitochondria of human U2OS cells at 1 uM after 10 to 40 mins by fluorescence microscopy; format: ADME; method in brief: as §1
compound,measurement,setting,value
C/C=C(/C)C(=O)O[C@@H]1C[C@H]2C(=C1C)[C@@H]1OC(=O)[C@@](C)(O)[C@@]1(O)[C@@H](OC(=O)CCCCn1cc(COc3ccc(C4=C5C=CC=[N+]5[B-](F)(F)n5cccc54)cc3)nn1)C[C@]2(C)OC(C)=O,Drug uptake,[1],Not Active
same,Activity,[2],Active
same,IC50,[3],12.7 µM
same,IC50,[4],> 50 µM
same,IC50,[5],4.2 µM
same,IC50,[6],3.8 µM
same,IC50,[7],> 50 µM
same,IC50,[8],7.5 µM
same,IC50,[9],25.6 µM
same,IC50,[10],13.2 µM
same,IC50,[11],9.1 µM
same,IC50,[12],> 50 µM
same,IC50,[13],12.8 µM
same,IC50,[14],38.3 µM
same,IC50,[15],> 50 µM
same,IC50,[16],> 50 µM
same,IC50,[17],> 50 µM
same,Activity,[18],20%
same,Activity,[19],Active
same,Activity,[20],Active
same,Activity,[21],Active
same,Activity,[22],Active
same,Activity,[23],Active
same,Activity,[24],Dose-dependent effect
same,Activity,[25],Active
same,Drug uptake,[26],Active
same,Drug uptake,[27],Active
same,Drug uptake,[28],Active
same,Drug uptake,[29],Active
same,Drug uptake,[30],Active
same,Drug uptake,[31],Not Active
same,Drug uptake,[32],Active
same,Drug uptake,[33],Active
same,Drug uptake,[34],Active
same,Drug uptake,[35],Not Active
same,Drug uptake,[36],Active
same,Drug uptake,[37],Active
same,Drug uptake,[38],Active
same,Drug uptake,[39],Active
same,Activity,[40],Active
same,Drug uptake,[41],Not Active
C/C=C(/C)C(=O)O[C@@H]1C[C@H]2C(=C1C)[C@@H]1OC(=O)[C@@](C)(O)[C@@]1(O)[C@@H](OC(=O)CCOCCOCCOCCOCCn1cc(COc3ccc(C4=C5C=CC=[N+]5[B-](F)(F)n5cccc54)cc3)nn1)C[C@]2(C)OC(C)=O,Drug uptake,[1],Not Active
same,Activity,[2],Active
same,IC50,[3],7.4 µM
same,IC50,[4],20.5 µM
same,IC50,[5],2.5 µM
same,IC50,[6],4.1 µM
same,IC50,[7],8 µM
same,IC50,[8],6.5 µM
same,IC50,[9],> 50 µM
same,IC50,[10],5.4 µM
same,IC50,[11],9.1 µM
same,IC50,[12],7.4 µM
same,IC50,[13],6.3 µM
same,IC50,[14],6.5 µM
same,IC50,[15],> 50 µM
same,IC50,[16],14.2 µM
same,IC50,[17],> 50 µM
same,Activity,[18],Non-toxic
same,Activity,[19],Active
same,Activity,[20],Active
same,Activity,[21],Active
same,Activity,[22],Active
same,Activity,[23],Active
same,Activity,[24],Dose-dependent effect
same,Activity,[25],Active
same,Drug uptake,[26],Active
same,Drug uptake,[27],Active
same,Drug uptake,[28],Active
same,Drug uptake,[29],Active
same,Drug uptake,[30],Active
same,Drug uptake,[31],Not Active
same,Drug uptake,[32],Active
same,Drug uptake,[33],Active
same,Drug uptake,[34],Active
same,Drug uptake,[35],Not Active
same,Drug uptake,[36],Active
same,Drug uptake,[37],Active
same,Drug uptake,[38],Active
same,Drug uptake,[39],Active
same,Activity,[40],Active
same,Drug uptake,[41],Not Active
